Assay results from different studies.
Compare with care: the assays were run in different laboratories.

O=C(O)/C=C/c1ccc(O)cc1
IC50 (PaCa-2; cell growth or viability, MTT): > 50000 nM

CO[C@@H](C[C@H]1C(C)=CC[C@@H]2[C@]3(C)C[C@H](O[C@@H]4O[C@@H](C)[C@H](OC(=O)c5cccc(O)c5)[C@@H](O[C@@H]5O[C@H](CO)[C@@H](O)[C@H](O)[C@H]5NC(C)=O)[C@H]4O)[C@@H](O)C(C)(C)[C@H]3CC[C@]21C)[C@H](N)C(=O)O
IC50 (LN-229; cell growth or viability, ATP luminescence; 6 days): 130 nM

O=C(O)C(c1c[nH]c2ccccc12)c1c[nH]c2ccccc12
IC50 (LNCaP; cell growth or viability, MTT; 48 h): > 100000 nM

COc1ccc(C(=O)O[C@@H]2CN3Cc4c(cc5c(c4OC)OCO5)[C@@]24C=C[C@H](OC)C[C@@H]34)cc1
IC50 (MOLT-4; cell growth or viability, WST-1): > 10000 nM

CC(C)(C)SCCCC1=CC2C=CC=CC1C2C1CCCCC1=O (stereo not shown)
IC50 (Jurkat; cell growth or viability, flow cytometry): 57 nM

COc1cc(N2CCC(N3CCN(C)CC3)CC2)ccc1Nc1ncc(Cl)c(Nc2ccccc2S(=O)(=O)C(C)C)n1
IC50 (Rh4; cell growth or viability; 72 h): 90 nM

COc1cc(-c2[o+]c3cc(O)cc(O)c3cc2O[C@@H]2O[C@H](CO)[C@@H](O)[C@H](O)[C@H]2O)ccc1O
IC50 (SW780; cell growth or viability, ATP luminescence; 72 h): 137000 nM

COc1cc(Nc2nccc(-c3cnn4nc(OC)ccc34)n2)cc(C(F)(F)F)c1
IC50 (COV434; cell growth or viability, ATP luminescence): 500 nM

Cn1cc(C(c2ccc(/C=C/C(=O)O)s2)c2cn(C)c3ccccc23)c2ccccc21
IC50 (LNCaP; cell growth or viability, MTT; 48 h): > 20000 nM

CC[C@@]1(O)C(=O)OCc2c1cc1n(c2=O)Cc2cc3ccccc3nc2-1
IC50 (RPMI 8402; cell growth or viability, MTT; 96 h): 4 nM

Cc1ccc2c(c1)c(C(c1ccc(/C=C/C(=O)O)s1)c1cn(C(C)C)c3ccc(C)cc13)cn2C(C)C
IC50 (LNCaP; cell growth or viability, MTT; 48 h): < 3000 nM

CCOc1cc(OCC)cc(C(=O)O[C@@H]2CN3Cc4c(cc5c(c4OC)OCO5)[C@@]24C=C[C@H](OC)C[C@@H]34)c1
IC50 (MOLT-4; cell growth or viability, WST-1): 7600 nM

COc1cc(Nc2nc(C#N)cc3c(-c4ccccc4)n[nH]c23)cc(OC)c1OC
IC50 (MIA PaCa-2; cell growth or viability, MTS; 48 h): 3000 nM

O=c1c(O[C@@H]2O[C@H](CO)[C@@H](O)[C@H](O)[C@H]2O)c(-c2ccc(O)c(O)c2)oc2cc(O)cc(O)c12
IC50 (SW780; cell growth or viability, ATP luminescence; 72 h): 20100 nM

CC(=O)c1ccc(N=Nc2c(C(=O)O)cc(O)c(O)c2O)cc1
IC50 (PaCa-2; cell growth or viability, MTT): 12000 nM

N#CCCCC1=CC2C=CC=CC1C2C1CCCCC1=O (stereo not shown)
IC50 (Jurkat; cell growth or viability, flow cytometry): 69 nM

COc1ccc(-c2nc(OCc3cn(CC(=O)Nc4cccc(OC)c4)nn3)c3ccccc3n2)cc1
IC50 (WRL68; cell growth or viability, MTT; 72 h): 82700 nM

COc1cccc(C(=O)O[C@@H]2CN3Cc4c(cc5c(c4OC)OCO5)[C@@]24C=C[C@H](OC)C[C@@H]34)c1
IC50 (MOLT-4; cell growth or viability, WST-1): > 10000 nM

Cc1[nH]c(/C=C2\C(=O)Nc3ccc(S(=O)(=O)N(C)c4cccc(Cl)c4)cc32)c(C)c1C(=O)N1CCN(C)CC1
IC50 (Rh4; cell growth or viability; 72 h): 2210 nM

CC/C(=C(\c1ccc(O)cc1)c1ccc(OCCN(C)C)cc1)c1ccccc1
IC50 (T47D; cell growth or viability; 5 days): 2160 nM

C[C@H](Nc1ncnc2nc[nH]c12)c1cc2cccc(Cl)c2c(=O)n1-c1ccccc1
IC50 (CD4+ T; IL-2 release, inhibitor): 1.9 nM

O=C(O)/C=C/c1ccc(C(c2c[nH]c3ccccc23)c2c[nH]c3ccccc23)s1
IC50 (LNCaP; cell growth or viability, MTT; 48 h): 55000 nM

CCN(CC)CCCCNc1ncc2cc(-c3cc(OC)cc(OC)c3)c(NC(=O)NC(C)(C)C)nc2n1
IC50 (SW780; cell growth or viability, MTT; 5 days): 50 nM

O=C1CCCCC1C1C2C=CC=CC1C(CCCCOC1CCCCO1)=C2 (stereo not shown)
IC50 (Jurkat; cell growth or viability, flow cytometry): 135 nM

Cc1cc(Nc2ncc(Cl)c(Nc3ccccc3S(=O)(=O)C(C)C)n2)c(OC(C)C)cc1C1CCNCC1
IC50 (Rh4; cell growth or viability; 72 h): 340 nM

CC(C)C[C@H](NC(=O)[C@H](Cc1ccccc1)NC(=O)c1cnccn1)B(O)O
IC50 (LOU-NH91; cell growth or viability, ATP luminescence): 11 nM

NCc1cc2c(-c3ccccc3)n[nH]c2c(Nc2ccccc2)n1
IC50 (MIA PaCa-2; cell growth or viability, MTS; 48 h): 2300 nM

O=c1c(O)c(-c2cc(O)c(O)c(O)c2)oc2cc(O)cc(O)c12
IC50 (SW780; cell growth or viability, ATP luminescence; 72 h): 20900 nM

CC(=O)c1ccc(/N=N/c2cc(/C=C/C(=O)O)ccc2O)cc1
IC50 (PaCa-2; cell growth or viability, MTT): > 50000 nM

OC[C@H]1O[C@@H](Oc2cc3c(O)cc(O)cc3[o+]c2-c2ccc(O)c(O)c2)[C@H](O)[C@@H](O)[C@@H]1O
IC50 (SW780; cell growth or viability, ATP luminescence; 72 h): 169000 nM

CC(=O)c1cccc(N=Nc2c(C(=O)O)cc(O)c(O)c2O)c1
IC50 (PaCa-2; cell growth or viability, MTT): 9600 nM
